Marks after values point to notes of the source that are not given here.
What was measured:
[1] = test system: Salmonella typhimurium TA1535; test: Antimutagenicity assay against sodium azide; type: cell-based; conditions: for NaN3 mutagenicity (revertant colonies/plate; mean ± SEM): NaN3 2 μg/plate, spontaneous 29.3±5.3; for Mutant frequency (sodium azide): mutant colonies/viable colonies; for Antimutagenic potential against NaN3: only at 20 μM
Procedure, shortened: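 TA1535 was exposed to test compound at 10 or 20 µM with NaN₃ (2 µg/plate) in two schemes. In pre-exposure, compound and bacteria were shaken 30 min at 37°C before mutagen was added. In co-exposure, bacteria, mutagen and compound were incubated together 30 min at 37°C. Cells were then plated on minimal glucose agar, and revertants counted at 48 h, in triplicate. Mutant frequency = mutant colonies/viable colonies.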

[2] = test system: Salmonella typhimurium TA1535; test: Cytotoxicity in liquid medium; type: cell-based; conditions: mean ± SEM
Procedure, shortened: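 TA1535 was grown in broth microdilution with test compound at 25, 50 or 100 µM. Viability was expressed as % of untreated control (mean ± SEM), triplicate.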

[3] = test system: Salmonella typhimurium TA1535; test: Ames Salmonella/microsomal mutagenicity assay; type: cell-based; conditions: presence of S9 mix, spontaneous 67.0±6.1
[4] = test system: Salmonella typhimurium TA1535; test: Antimutagenicity assay against benzo[a]pyrene with S9 mix; type: cell-based; conditions: for B[a]P mutagenicity (revertant colonies/plate; mean ± SEM): B[a]P 20 μM + S9 mix, spontaneous 105.0±13.1; for Mutant frequency (benzo[a]pyrene): mutant colonies/viable colonies
G-quadruplex DNA = conditions: cited from earlier work

SMILES | NaN3 mutagenicity (revertant colonies/plate; mean ± SEM) ([1]; co-exposure, 10 μM) | Mutant frequency (sodium azide) ([1]; co-exposure, 10 μM) | NaN3 mutagenicity (revertant colonies/plate; mean ± SEM) ([1]; co-exposure, 20 μM) | Mutant frequency (sodium azide) ([1]; co-exposure, 20 μM) | NaN3 mutagenicity (revertant colonies/plate; mean ± SEM) ([1]; pre-exposure, 10 μM) | Mutant frequency (sodium azide) ([1]; pre-exposure, 10 μM) | NaN3 mutagenicity (revertant colonies/plate; mean ± SEM) ([1]; pre-exposure, 20 μM) | Mutant frequency (sodium azide) ([1]; pre-exposure, 20 μM) | Antimutagenic potential against NaN3 ([1]; pre-exposure) | Viability at fluoroarylbichalcophene concentrations (% of control) ([2]; 25 μM) | Viability at fluoroarylbichalcophene concentrations (% of control) ([2]; 50 μM) | Viability at fluoroarylbichalcophene concentrations (% of control) ([2]; 100 μM) | Fluoroarylbichalcophene mutagenicity (revertant colonies/plate; mean ± SEM) ([3]; 10 μM) | Fluoroarylbichalcophene mutagenicity (revertant colonies/plate; mean ± SEM) ([3]; 20 μM) | B[a]P mutagenicity (revertant colonies/plate; mean ± SEM) ([4]; co-exposure, 10 μM) | B[a]P mutagenicity (revertant colonies/plate; mean ± SEM) ([4]; co-exposure, 20 μM) | B[a]P mutagenicity (revertant colonies/plate; mean ± SEM) ([4]; pre-exposure, 10 μM) | Mutant frequency (benzo[a]pyrene) ([4]; pre-exposure, 10 μM) | B[a]P mutagenicity (revertant colonies/plate; mean ± SEM) ([4]; pre-exposure, 20 μM) | Mutant frequency (benzo[a]pyrene) ([4]; pre-exposure, 20 μM) | also measured
Cl.N=C(N)c1ccc(-c2ccc(-c3ccco3)o2)cc1F [Compound 5b, 4-(2,2′-Bifuran-5-yl)-2-fluorobenzamidine hydrochloride salt] | 26.0±2.0 revertant colonies/plate | 0.50 | 21.7±2.5 revertant colonies/plate | 0.43 | 126.7±11.2 revertant colonies/plate | 2.45 | 40.3±6.5 revertant colonies/plate | 0.79 | strong (40% or more reduction means strong antimutagenic activity) | 101.7±11.3 % of control | 62.0±5.5 ^a % of control | 36.7±2.8 ^a % of control | 68.7±4.0 revertant colonies/plate | 65.0±4.9 revertant colonies/plate | 213.7±15.8 revertant colonies/plate | 166.0±6.6 revertant colonies/plate | 178.0±8.2 revertant colonies/plate | 2.81 | 163.0±7.9 revertant colonies/plate | 2.53 | Mutant frequency (benzo[a]pyrene) ([4]; co-exposure, 10 μM): 3.38; Mutant frequency (benzo[a]pyrene) ([4]; co-exposure, 20 μM): 2.58
Cl.N=C(N)c1ccc(-c2ccc(-c3cccs3)o2)c(F)c1 [Compound 5c, 3-Fluoro-4-(5-(thiophen-2-yl)furan-2-yl)benzamidine hydrochloride salt] | 25.7±1.8 revertant colonies/plate | 0.48 | 24.0±3.0 revertant colonies/plate | 0.47 | 102.0±7.2 revertant colonies/plate | 1.91 | 33.3±8.7 revertant colonies/plate | 0.65 | strong (40% or more reduction means strong antimutagenic activity) | 71.3±6.4 % of control | 58.7±4.2 ^a % of control | 28.7±3.0 ^a % of control | 70.0±5.9 revertant colonies/plate | 66.0±3.5 revertant colonies/plate | 110.7±10.5 revertant colonies/plate | 111.0±10.2 revertant colonies/plate | 148.7±9.8 revertant colonies/plate | 2.23 | 124.0±5.3 revertant colonies/plate | 2.02 | –
Cl.N=C(N)c1ccc(-c2ccc(-c3cccs3)o2)cc1F [Compound 5d, 2-Fluoro-4-(5-(thiophen-2-yl)furan-2-yl)benzamidine hydrochloride salt] | 43.3±6.8 revertant colonies/plate | 0.76 | 20.0±1.0 revertant colonies/plate | 0.40 | 65.0±5.0 revertant colonies/plate | 1.14 | 44.3±4.5 revertant colonies/plate | 0.88 | – | 105.7±4.6 % of control | 65.3±3.9 ^a % of control | 49.3±3.8 ^a % of control | 65.0±7.0 revertant colonies/plate | 67.7±6.0 revertant colonies/plate | 109.7±8.3 revertant colonies/plate | 101.0±6.0 revertant colonies/plate | 261.0±8.5 revertant colonies/plate | 4.19 | 216.7±14.3 revertant colonies/plate | 3.28 | –
N=C(N)c1ccc(-c2ccc(-c3ccc(C(=N)N)o3)o2)cc1 [Compound I, 5′-(4-amidinophenyl)-2,2′-bifuran-5-carboxamidine] | – | – | – | – | – | – | – | – | – | – | – | – | – | – | – | – | – | – | – | – | Recognition of G-quadruplex DNA (G-quadruplex DNA): recognize G-quadruplex DNA

— article PMC4109633 (Drug Design, Development and Therapy, 2014)
